# Experimental data of several laboratories.
# Lines come from different studies, so protocols differ.
# Target: STE20-like serine/threonine-protein kinase (SLK, Homo sapiens, UniProt Q9H2G2)
Structure (SMILES),observed,mode,technique,cells,tested at,endpoint,result
Nc1cnc(N2CCc3cc(S(=O)(=O)Nc4c(F)cc(Cl)cc4F)cc(N4CCCC4=O)c32)nc1,cell-free assay,,competition with immobilised ligand,,1 µM,remaining binding,100%
Cn1c2c(Cl)c(Cl)ccc2c2cc[nH]c(=O)c21,thermal stability,,DSF,,10 µM,ΔTm,0.2 °C
Nc1ncnc2occ(-c3ccc(NC(=O)Nc4cc(C(F)(F)F)ccc4F)cc3)c12,cell-free assay,inhibitor,,,20 µM,remaining signal,0.05%
Cn1c2c(c3ccc(Cl)c(Cl)c31)C(C#N)C1(CCOCC1)NC2=O (centres unmarked),thermal stability,,DSF,,10 µM,ΔTm,-0.4 °C
COc1cc(Nc2c(C#N)cnc3cc(OCCCN4CCN(C)CC4)c(OC)cc23)c(Cl)cc1Cl,cell-free assay,,,,0.5 µM,remaining signal,21.6%
CC(C)(C)c1nc(-c2cccc(NS(=O)(=O)c3c(F)cccc3F)c2F)c(-c2ccnc(N)n2)s1,enzyme activity,inhibitor,radiometric,,1 µM,remaining activity,90%
O=C(N1CCS(=O)(=O)CC1)N1C[C@H](c2ccc(OC(F)(F)F)cc2)C[C@H](c2nc(C3CC3)no2)C1,cell-free assay,,competition with immobilised ligand,,1 µM,remaining binding,100%
O=C(Nc1cnn(-c2csc(C(=O)NC3COC3)c2)c1)Nc1c(F)cccc1Cl,enzyme activity,inhibitor,,,5 µM,remaining activity,95%
O=C1Nc2ccc(Cl)cc2C1=Cc1cc(Cl)c(O)c(Cl)c1,cell-free assay,,,,0.5 µM,remaining signal,95.3%
CC/C(=N\NC(=O)NCc1cccc(O)c1)c1ccc(O)c(C)c1O,enzyme activity,inhibitor,,,0.1 µM,inhibition,4%
CN(C)CC#Cc1ccc(OCCCc2sc(N3CCc4cccc(C(=O)Nc5nc6ccccc6s5)c4C3)nc2C(=O)O)c(F)c1,cell-free assay,,competition with immobilised ligand,,1 µM,remaining binding,100%
CCN(CC)CCNC(=O)c1c(C)[nH]c(/C=C2\C(=O)Nc3ccc(F)cc32)c1C,cell-free assay,,,,0.5 µM,remaining signal,63.8%
Cn1c2c(c3ccc(Cl)c(Cl)c31)C(C#N)C(C)(C)NC2=O (centres unmarked),thermal stability,,DSF,,10 µM,ΔTm,-0.1 °C
Cc1c[nH]c2nccc(Oc3c(F)cc(Nc4cc(Cl)nc(N)n4)cc3F)c12,cell-free assay,,competition with immobilised ligand,,0.1 µM,remaining binding,97%
CCN1CCN(Cc2ccc(NC(=O)c3ccc(C)c(Oc4ccnc5[nH]ccc45)c3)cc2C(F)(F)F)CC1,target engagement in cells,inhibitor,chemoproteomics,Huh-7,10 µM,inhibition,-24.5%
Cn1nc(C(=O)NCc2ccc(C(=O)O)cc2)cc1-c1ccc2[nH]ccc2c1,cell-free assay,,competition with immobilised ligand,,0.1 µM,remaining binding,65%
COc1cc(-c2cc(-c3ccc(N4CCNCC4)cc3)cnc2C)cc(OC)c1OC,enzyme activity,inhibitor,,,0.1 µM,inhibition,12%
